This note sets out measurements from ChEMBL document CHEMBL1157979, “Chromone derivatives from the filamentous fungus Lachnum sp. BCC 2424” (J Nat Prod, 2006).

The test system of assay [1] is Candida albicans. The experiment in a line: Antifungal activity against Candida albicans by MTT assay. Format: functional, organism-based. In outline: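 Tested against Candida albicans strain ATCC 90028 with a modified colorimetric method that uses tetrazolium salt (MTT) reduction as the read-out.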
(In general: Tetrazolium assays rely on reduction of a dye to a coloured formazan, in cell work by metabolically active cells.)

Assay [2] concerns Mycobacterium tuberculosis. The experiment in a line: Antimicrobial activity against Mycobacterium tuberculosis H37Ra by Microplate Alamar blue assay. Format: functional. In outline:
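Whole-cell growth inhibition of M. tuberculosis H37Ra read by Microplate Alamar Blue Assay; value reported as minimum inhibitory concentration; isoniazid and kanamycin sulfate as reference drugs.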
(Alamar Blue is a resazurin reagent that responds to reducing activity.)

Assay [3] relates to BC1. The experiment in a line: (§1) Cytotoxicity against human BC1 cells by MTT assay. Type of assay: functional, cell-based.
Assay [4] concerns KB. The assay can be described thus: Cytotoxicity against human KB cells by MTT assay. Type of assay: functional, cell-based.
Assay [5] is described as follows: as §1. Format: functional, cell-based.
Assay [6] concerns Plasmodium falciparum. The experiment in a line: Antimalarial activity after 42 hrs against Plasmodium falciparum K1. As to conditions: K1, 42 h.

Values after ≈ are worked out from the molar mass of the structure shown. Active and inactive are the calls of the source. No cut-off for these calls is given here.

With `Cc1cc(O)c2c(=O)c(O)c(C)oc2c1`, the outcome in assay [1], in assay [2], in assay [3] and in assay [4] was inactive.

As a reminder, the MIC is the lowest concentration that inhibits growth of the organism. Low values mean inhibition by little substance, high ones a need for much substance. `NNC(=O)c1ccncc1` [ISONIAZID] displayed an MIC in assay [2] of 0.05 µg/mL (≈ 0.365 µM).

Usually IC50 stands for the midpoint of a concentration-inhibition curve. Lower therefore signals greater potency in that assay. On to `Cc1c2ccncc2c(C)c2c1[nH]c1ccccc12` [ELLIPTECINE], for which the figures for the IC50 in assay [5] and in assay [4] were 0.22 µg/mL (≈ 0.893 µM) and 0.24 µg/mL (≈ 0.974 µM), respectively.

Turning to `C[C@]1([C@@H]2CCC(=O)O2)CC(=O)c2c(O)cc(CO)cc2O1`, the result in assay [1], in assay [2], in assay [3] and in assay [4] was inactive.

Take `C[C@H]1[C@@H](O)O[C@@H]2O[C@@]3(C)CC[C@H]4[C@H](C)CC[C@@H]1[C@@]24OO3` [ARTENIMOL]: the IC50 in assay [6] was determined as 3.7 nM.

As for `CC(=O)C[C@]1(O)C(=O)c2c(O)cc(CO)cc2O[C@@]1(C)[C@@H]1CCC(=O)O1`, the result in assay [1], in assay [2], in assay [3] and in assay [4] was inactive.

For `C[C@@]1([C@@H]2CCC(=O)O2)Oc2cc(CO)cc(O)c2C(=O)[C@H]1O` [LACHNONE D], the result in assay [1], in assay [3] and in assay [4] was inactive. In assay [2], this compound registered an MIC of 200 µg/mL (≈ 649 µM).

For `NC[C@H]1O[C@H](O[C@H]2[C@H](O)[C@@H](O[C@H]3O[C@H](CO)[C@@H](O)[C@H](N)[C@H]3O)[C@H](N)C[C@@H]2N)[C@H](O)[C@@H](O)[C@@H]1O.O=S(=O)(O)O` [KANAMYCIN SULFATE], the MIC in assay [2] turned out to be 2.5 µg/mL.

For `Cc1oc2cc(CO)cc(O)c2c(=O)c1O` [LACHNONE B], the outcome in assay [1], in assay [3] and in assay [4] was inactive. This compound also registered an MIC in assay [2] of 200 µg/mL (≈ 900 µM).
